Data published in ChEMBL document CHEMBL4359823, “Switching on the activity of 1,5-diaryl-pyrrole derivatives against drug-resistant ESKAPE bacteria: Structure-activity relationships and mode of action studies” (Eur J Med Chem, 2019).
Values after ≈ are worked out from the molar mass of the structure shown.

Tests used:
Format in all cases: functional
[1] = system: Staphylococcus aureus; test: Antibacterial activity against methicillin sensitive Staphylococcus aureus NCTC 6571 measured after overnight incubation by microbroth dilution method
How it was run: (§1)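 Microbroth dilution: DMSO stocks diluted in water, 2-fold series. Overnight TSB cultures back-diluted to OD 0.01 and mixed 1:1 with compound. Incubated overnight at 37 °C; MIC taken as lowest concentration without visible growth (<0.1 OD600). Run in duplicate; matching DMSO levels checked for effect on growth.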

[2] = system: Staphylococcus aureus; test: Antibacterial activity against methicillin resistant Staphylococcus aureus NCTC13616 measured after overnight incubation by microbroth dilution method; how it was run: as §1
[3] = system: Pseudomonas aeruginosa; test: Antibacterial activity against Pseudomonas aeruginosa PAO1 measured after overnight incubation by microbroth dilution method
How it was run: (§2)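 Microbroth dilution MIC. Compound DMSO stocks were diluted in water as a 2-fold series. Overnight TSB cultures were back-diluted to OD 0.01 and mixed 1:1 with compound. Plates were incubated overnight at 37 °C. MIC was the lowest concentration without visible growth (<0.1 OD600), run in duplicate.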

[4] = system: Escherichia coli; test: Antibacterial activity against Escherichia coli NCTC12923 measured after overnight incubation by microbroth dilution method; how it was run: as §2
[5] = system: Klebsiella pneumoniae; test: Antibacterial activity against Klebsiella pneumoniae M6 measured after overnight incubation by microbroth dilution method; how it was run: as §2
[6] = system: Pseudomonas aeruginosa; test: Antibacterial activity against Pseudomonas aeruginosa NCTC13437 measured after overnight incubation by microbroth dilution method; how it was run: as §2
[7] = system: Acinetobacter baumannii; test: Antibacterial activity against Acinetobacter baumannii ATCC 17978 measured after overnight incubation by microbroth dilution method; how it was run: as §2
[8] = system: Enterococcus faecalis; test: Antibacterial activity against vancomycin resistant Enterococcus faecalis NCTC12204 measured after overnight incubation by microbroth dilution method; how it was run: as §1
[9] = system: Klebsiella pneumoniae; test: Antibacterial activity against Klebsiella pneumoniae NCTC13368 measured after overnight incubation by microbroth dilution method; how it was run: as §2
[10] = system: Acinetobacter baumannii; test: Antibacterial activity against Acinetobacter baumannii AYE measured after overnight incubation by microbroth dilution method; how it was run: as §2
[11] = system: Enterococcus faecalis; test: Antibacterial activity against vancomycin resistant Enterococcus faecalis NCTC12201 measured after overnight incubation by microbroth dilution method; how it was run: as §1
[12] = system: Staphylococcus aureus; test: Antibacterial activity against methicillin resistant Staphylococcus aureus NCTC13277 measured after overnight incubation by microbroth dilution method; how it was run: as §1
[13] = system: Enterococcus faecalis; test: Antibacterial activity against vancomycin sensitive Enterococcus faecalis NCTC775 measured after overnight incubation by microbroth dilution method; how it was run: as §1

Compound | MIC [1] [µg/mL] | MIC [2] [µg/mL] | MIC [3] [µg/mL] | MIC [4] [µg/mL] | MIC [5] [µg/mL] | MIC [6] [µg/mL] | MIC [7] [µg/mL] | MIC [8] [µg/mL] | MIC [9] [µg/mL] | MIC [10] [µg/mL] | MIC [11] [µg/mL] | MIC [12] [µg/mL] | MIC [13] [µg/mL]
Cc1c(CNCC2CCCCC2)cc(-c2ccc(Cl)cc2)n1-c1ccc(Cl)cc1 | 4 (≈ 9.36 µM) | 4 (≈ 9.36 µM) | > 128 | > 128 | > 128 | > 128 | > 128 | 2 (≈ 4.68 µM) | > 128 | > 128 | 4 (≈ 9.36 µM) | 4 (≈ 9.36 µM) | 2 (≈ 4.68 µM)
Cc1c(CNC2CCC(N)CC2)cc(-c2ccc(Cl)cc2)n1-c1ccc(Cl)cc1 (stereo unspecified) | 8 (≈ 18.7 µM) | 8 (≈ 18.7 µM) | 32 (≈ 74.7 µM) | 8 (≈ 18.7 µM) | 16 (≈ 37.3 µM) | 32 (≈ 74.7 µM) | 16 (≈ 37.3 µM) | 4 (≈ 9.34 µM) | 32 (≈ 74.7 µM) | 32 (≈ 74.7 µM) | 8 (≈ 18.7 µM) | 8 (≈ 18.7 µM) | 8 (≈ 18.7 µM)
Cc1c(CNCCNc2ccccc2)cc(-c2ccc(Cl)cc2)n1-c1ccc(Cl)cc1 | 4 to 8 (≈ 8.88 to 17.8 µM) | 4 to 8 (≈ 8.88 to 17.8 µM) | > 128 | > 128 | > 128 | > 128 | > 128 | 4 to 8 (≈ 8.88 to 17.8 µM) | > 128 | > 128 | 4 (≈ 8.88 µM) | 4 to 8 (≈ 8.88 to 17.8 µM) | 4 (≈ 8.88 µM)
Cc1c(CNC2CCCCC2)cc(-c2ccc(F)cc2)n1-c1ccc(Cl)cc1 | 8 (≈ 20.2 µM) | 8 (≈ 20.2 µM) | > 128 | > 128 | > 128 | > 128 | 128 (≈ 322 µM) | 4 (≈ 10.1 µM) | > 128 | 128 (≈ 322 µM) | 4 (≈ 10.1 µM) | 8 (≈ 20.2 µM) | 8 (≈ 20.2 µM)
Cc1c(CNC2CCCCC2)cc(-c2ccc(Cl)cc2)n1-c1cccc(F)c1 | 8 (≈ 20.2 µM) | 8 (≈ 20.2 µM) | > 128 | > 128 | > 128 | > 128 | 128 (≈ 322 µM) | 4 (≈ 10.1 µM) | > 128 | 128 (≈ 322 µM) | 4 (≈ 10.1 µM) | 8 (≈ 20.2 µM) | 8 (≈ 20.2 µM)
Cc1c(CNC(C)c2ccccc2)cc(-c2ccc(Cl)cc2)n1-c1ccc(Cl)cc1 (stereo unspecified) | 4 (≈ 9.19 µM) | 4 (≈ 9.19 µM) | > 128 | 16 to 128 (≈ 36.7 to 294 µM) | > 128 | > 128 | > 128 | 2 (≈ 4.59 µM) | > 128 | > 128 | 2 to 4 (≈ 4.59 to 9.19 µM) | 4 (≈ 9.19 µM) | 2 to 4 (≈ 4.59 to 9.19 µM)
Cc1cc(CNCCCCCCCCNC(=N)N)c(C)n1-c1ccc(Cl)cc1 | 4 (≈ 9.9 µM) | 8 (≈ 19.8 µM) | > 128 | 16 (≈ 39.6 µM) | 128 (≈ 317 µM) | 64 (≈ 158 µM) | 16 (≈ 39.6 µM) | 4 to 8 (≈ 9.9 to 19.8 µM) | > 128 | 64 (≈ 158 µM) | 16 (≈ 39.6 µM) | 8 (≈ 19.8 µM) | 8 to 16 (≈ 19.8 to 39.6 µM)
Cc1cc(CNCc2ccccc2)c(C)n1-c1ccc(Cl)cc1 | > 128 | > 128 |  |  |  |  |  | 128 (≈ 394 µM) |  |  | > 128 | > 128 | > 128
Cc1ccc(C)c(-n2c(-c3ccc(Cl)cc3)cc(CNC3CCCCC3)c2C)c1 | 4 (≈ 9.83 µM) | 4 (≈ 9.83 µM) | > 128 | > 128 | > 128 | > 128 | 64 (≈ 157 µM) | 2 (≈ 4.91 µM) | > 128 | > 128 | 4 (≈ 9.83 µM) | 8 (≈ 19.7 µM) | 4 (≈ 9.83 µM)
Cc1c(CNC2CCCCC2)cc(-c2ccc(Cl)cc2)n1-c1ccc([N+](=O)[O-])cc1 | 8 (≈ 18.9 µM) | 16 (≈ 37.7 µM) | > 128 | > 128 | > 128 | > 128 | 128 (≈ 302 µM) | 4 (≈ 9.44 µM) | > 128 | 128 (≈ 302 µM) | 8 (≈ 18.9 µM) | 16 (≈ 37.7 µM) | 8 (≈ 18.9 µM)
Cc1c(CNC2CCCCC2)cc(-c2ccc(Cl)cc2)n1-c1ccccc1C(F)(F)F | 4 (≈ 8.95 µM) | 8 (≈ 17.9 µM) | > 128 | > 128 | > 128 | > 128 | > 128 | 2 (≈ 4.47 µM) | > 128 | 128 (≈ 286 µM) | 4 (≈ 8.95 µM) | 8 (≈ 17.9 µM) | 4 (≈ 8.95 µM)
Cc1c(CNC2CCC(O)CC2)cc(-c2ccc(Cl)cc2)n1-c1ccc(Cl)cc1 (stereo unspecified) | 16 (≈ 37.3 µM) | 16 (≈ 37.3 µM) | > 128 | > 128 | > 128 | > 128 | 64 (≈ 149 µM) | 8 (≈ 18.6 µM) | > 128 | 128 (≈ 298 µM) | 16 (≈ 37.3 µM) | 16 (≈ 37.3 µM) | 16 (≈ 37.3 µM)
Cc1c(CNC2CCCCC2)cc(-c2ccc(C(C)(C)C)cc2)n1-c1ccc(Cl)cc1 | 4 (≈ 9.19 µM) | 4 (≈ 9.19 µM) | > 128 | > 128 | > 128 | > 128 | > 128 | 2 (≈ 4.6 µM) | > 128 | > 128 | 2 (≈ 4.6 µM) | 4 (≈ 9.19 µM) | 4 (≈ 9.19 µM)
Cc1cc(CNC2CCCCC2)c(C)n1-c1ccc(Cl)cc1 | 64 (≈ 202 µM) | 64 (≈ 202 µM) | > 64 |  | > 64 | > 64 | > 64 | 16 (≈ 50.5 µM) | > 64 | > 64 | 32 (≈ 101 µM) | 64 (≈ 202 µM) | 32 (≈ 101 µM)
Cc1c(CNC2CCCCC2)cc(-c2ccc(Cl)cc2)n1-c1ccc(F)cc1 | 8 (≈ 20.2 µM) | 8 (≈ 20.2 µM) | > 128 | > 128 | > 128 | > 128 | 64 (≈ 161 µM) | 4 (≈ 10.1 µM) | > 128 | 128 (≈ 322 µM) | 4 (≈ 10.1 µM) | 8 (≈ 20.2 µM) | 4 (≈ 10.1 µM)
Cc1c(CNC2CCCCCC2)cc(-c2ccc(Cl)cc2)n1-c1ccc(Cl)cc1 | 4 (≈ 9.36 µM) | 4 (≈ 9.36 µM) | 128 (≈ 299 µM) | > 128 | > 128 | 128 (≈ 299 µM) | 64 (≈ 150 µM) | 2 (≈ 4.68 µM) | > 128 | 128 (≈ 299 µM) | 2 (≈ 4.68 µM) | 4 (≈ 9.36 µM) | 4 (≈ 9.36 µM)
Cc1c(CNC(C)C)cc(-c2ccc(Cl)cc2)n1-c1ccc(Cl)cc1 | 8 (≈ 21.4 µM) | 8 (≈ 21.4 µM) | > 128 | 32 to 128 (≈ 85.7 to 343 µM) | > 128 | > 128 | 32 (≈ 85.7 µM) | 4 (≈ 10.7 µM) | > 128 | 64 (≈ 171 µM) | 8 (≈ 21.4 µM) | 8 to 16 (≈ 21.4 to 42.9 µM) | 8 (≈ 21.4 µM)
Cc1c(CNC2CCC(NC(=N)N)CC2)cc(-c2ccc(Cl)cc2)n1-c1ccc([N+](=O)[O-])cc1 (stereo unspecified) | 4 (≈ 8.32 µM) | 8 (≈ 16.6 µM) | > 128 | 64 (≈ 133 µM) | > 128 | > 128 | 64 (≈ 133 µM) | 16 (≈ 33.3 µM) | > 128 | > 128 | 64 (≈ 133 µM) | 8 (≈ 16.6 µM) | 32 (≈ 66.5 µM)
Cc1c(CNC2CCCCCC2)cc(-c2ccc(Cl)cc2)n1-c1ccc(F)cc1 | 4 (≈ 9.73 µM) | 8 (≈ 19.5 µM) | > 128 | 128 (≈ 311 µM) | > 128 | > 128 | > 128 | 2 (≈ 4.87 µM) | > 128 | 128 (≈ 311 µM) | 4 (≈ 9.73 µM) | 4 (≈ 9.73 µM) | 4 (≈ 9.73 µM)
Cc1c(CNCCCCCCCCNC(=N)N)cc(-c2ccc(Cl)cc2)n1-c1ccc(Cl)cc1 | 4 (≈ 7.99 µM) | 4 (≈ 7.99 µM) | 128 (≈ 256 µM) | 8 (≈ 16 µM) | 16 (≈ 32 µM) | 64 (≈ 128 µM) | 8 (≈ 16 µM) | 4 (≈ 7.99 µM) | 32 (≈ 63.9 µM) | 32 (≈ 63.9 µM) | 8 (≈ 16 µM) | 4 (≈ 7.99 µM) | 8 (≈ 16 µM)
Cc1c(CNC2CCCCC2)cc(-c2ccc(Cl)cc2)n1-c1ccc(Cl)cc1Cl | 4 (≈ 8.93 µM) | 4 (≈ 8.93 µM) | > 128 | > 128 | > 128 | > 128 | 128 (≈ 286 µM) | 2 (≈ 4.47 µM) | > 128 | > 128 | 4 (≈ 8.93 µM) | 4 (≈ 8.93 µM) | 4 (≈ 8.93 µM)
Cc1c(CNC2CCCCC2)cc(-c2ccc(Cl)cc2)n1-c1ccc(O)cc1 | 32 (≈ 81 µM) | 8 to 64 (≈ 20.3 to 162 µM) | > 128 | > 128 | > 128 | > 128 | 128 (≈ 324 µM) | 32 (≈ 81 µM) | > 128 | > 128 | 32 (≈ 81 µM) | 32 (≈ 81 µM) | 64 (≈ 162 µM)
Cc1c(CNC2C3CC4CC(C3)CC2C4)cc(-c2ccc(Cl)cc2)n1-c1ccc(Cl)cc1 (stereo unspecified) | 4 (≈ 8.59 µM) | 4 (≈ 8.59 µM) | > 128 | > 128 | > 128 | > 128 | > 128 | 2 (≈ 4.3 µM) | > 128 | > 128 | 2 (≈ 4.3 µM) | 4 (≈ 8.59 µM) | 4 (≈ 8.59 µM)
